# Results from PubChem BioAssay.
# Active and inactive are the calls of the source.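 The calls were made as follows, unless noted: active = viability at or below 30% in both replicate assays; inconclusive = viability at or below 30% in just one of the two assays; inactive = the rest.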
# Legend:
# [1] = reducers of endogenous Her2 protein level, primary screen, SKBR3 breast tumor cells, AlphaScreen, ATP viability (AID 461;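 active = Her2 level under about 52% in both replicate screens, with viability over 70% of control, limit read from the data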;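 as to Her2 level: lower value means less Her2 protein in the cells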;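 as to viability: percent of carrier control wells set as 100% viability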); details: 18-24 h, measured here: SKBR3 viability, ATP luminescence, at 10 µM
# [2] = target: Receptor tyrosine-protein kinase erbB-2 (Homo sapiens) (UniProt P04626); assay: as above; details: 18-24 h, at 10 µM, stronger effect = lower value
# Chain of Receptor tyrosine-protein kinase erbB-2 (Homo sapiens) (P04626 whole entry, looked up): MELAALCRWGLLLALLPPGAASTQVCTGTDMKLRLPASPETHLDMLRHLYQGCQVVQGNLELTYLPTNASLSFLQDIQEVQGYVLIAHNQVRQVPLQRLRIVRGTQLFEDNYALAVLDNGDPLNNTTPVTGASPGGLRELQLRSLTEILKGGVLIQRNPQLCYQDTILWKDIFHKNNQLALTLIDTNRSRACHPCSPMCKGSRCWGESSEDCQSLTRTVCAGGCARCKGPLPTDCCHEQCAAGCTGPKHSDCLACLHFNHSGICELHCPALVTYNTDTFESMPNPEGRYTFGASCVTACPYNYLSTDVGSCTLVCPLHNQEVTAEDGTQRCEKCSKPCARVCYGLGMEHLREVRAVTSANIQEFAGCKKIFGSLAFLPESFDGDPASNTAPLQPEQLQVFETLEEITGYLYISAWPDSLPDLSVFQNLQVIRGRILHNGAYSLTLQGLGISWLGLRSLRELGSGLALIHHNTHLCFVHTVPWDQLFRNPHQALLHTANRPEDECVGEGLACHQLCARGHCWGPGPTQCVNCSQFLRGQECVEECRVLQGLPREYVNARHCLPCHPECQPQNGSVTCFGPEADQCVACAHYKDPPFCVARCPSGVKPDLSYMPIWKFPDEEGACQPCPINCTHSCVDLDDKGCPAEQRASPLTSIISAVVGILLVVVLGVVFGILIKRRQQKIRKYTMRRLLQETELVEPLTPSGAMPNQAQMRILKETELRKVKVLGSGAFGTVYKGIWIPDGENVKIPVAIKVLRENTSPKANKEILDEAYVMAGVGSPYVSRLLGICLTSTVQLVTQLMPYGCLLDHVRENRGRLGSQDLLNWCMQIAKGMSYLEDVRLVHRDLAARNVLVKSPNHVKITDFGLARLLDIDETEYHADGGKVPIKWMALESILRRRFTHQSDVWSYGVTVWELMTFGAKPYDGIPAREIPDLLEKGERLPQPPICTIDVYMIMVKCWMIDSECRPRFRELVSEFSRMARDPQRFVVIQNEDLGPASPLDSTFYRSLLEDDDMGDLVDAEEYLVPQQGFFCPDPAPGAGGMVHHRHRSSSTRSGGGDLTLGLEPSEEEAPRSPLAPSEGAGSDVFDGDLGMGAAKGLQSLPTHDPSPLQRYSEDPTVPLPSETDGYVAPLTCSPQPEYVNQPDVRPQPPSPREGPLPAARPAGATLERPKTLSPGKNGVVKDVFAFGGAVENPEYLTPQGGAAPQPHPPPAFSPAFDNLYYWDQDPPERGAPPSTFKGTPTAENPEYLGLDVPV
# [3] = SK-BR-3 cell growth inhibitors, pilot screen, 24 h, human (AID 572;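 active = viability at or below 10% of carrier control in both of two separate runs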;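 also: compound exposure lasted between 18 and 24 h rather than exactly 24 h; 100% = carrier-treated control wells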); details: SK-BR-3 viability, CellTiter-Glo luminescence, at 10 µM, stronger effect = lower value
# [4] = HUVEC growth inhibition – cell-based, human, primary screen (AID 575); details: HUVEC proliferation, CellTiter-Glo luminescence, 72 h; at 10 µM; stronger effect = lower value;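 also: 100% = median of untreated cell wells with 0.1% DMSO on each plate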
# Method in brief: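 Test system – primary HUVEC, no more than 12 passages · Dosing – one dose, 10 µM final, 0.1% DMSO · Times – 72 h treatment at 37 °C · Measured by – ATP-based CellTiter-Glo luminescent read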
# [5] = growth inhibitors of H69AR lung tumor, primary screen, human, duplicate replicates (AID 580;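 active = viability at or under a set limit in both replicates, limit being median viability minus 3 SD, cut at about 48% in these data, passing the limit was not always enough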;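 also: 100% = mean luminescence of untreated wells and 0% = no signal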); details: H69AR lung tumor cells viability, ATP luminescence, 72 h; at 10 µM; stronger effect = lower value
# [6] = reversal of MRP1-mediated doxorubicin resistance, pilot screen, H69AR cells, doxorubicin co-treatment (AID 601;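 active = viability loss from added drug above about 55%, and viability with drug at most 40%, in both replicates, limit read from the data, passing the limit was not always enough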); details: CellTiter-Glo, 72 h, at 10 µM; for differential viability (reversal): stronger effect = higher value
# [7] = H69AR cells + 2 uM doxorubicin, measured here: viability with 2 uM doxorubicin, stronger effect = lower value
# [8] = H69AR cells, compound alone cytotoxicity
SMILES,viability [1],Her2 level [2],viability [3],viability [4],viability [5],differential viability (reversal) ([6]; H69AR cells + 2 uM doxorubicin),"viability [6, 7]","viability [6, 8]"
CC(C)[N+](C)(CCOC(=O)C1c2ccccc2Oc2ccccc21)C(C)C,108%,93% (inactive),108% (inactive),100% (inactive),88.1% (inactive),2.38% (inactive),85.7%,88.1%
CC[N+](C)(C)Cc1ccccc1Br,102%,92% (inactive),102% (inactive),107% (inactive),98.8% (inactive),-4.18% (inactive),103%,98.8%
CCC(=O)O[C@@H]1CC(=O)O[C@H](C)CC=CC=C[C@@H](O)[C@H](C)C[C@H](CC=O)[C@H](O[C@H]2O[C@H](C)[C@@H](O[C@H]3C[C@@](C)(O)[C@@H](OC(=O)CC)[C@H](C)O3)[C@H](N(C)C)[C@H]2O)[C@H]1OC,93.5%,126% (inactive),93.5% (inactive),109% (inactive),95.3% (inactive),-4.97% (inactive),100%,95.3%
C[C@]12CC[C@@H]3c4ccc(O[C@@H]5O[C@H](C(=O)O)[C@@H](O)[C@H](O)[C@H]5O)cc4CC[C@H]3[C@@H]1C[C@@H](O)[C@@H]2O,102%,92.5% (inactive),102% (inactive),89.5% (inactive),102% (inactive),17.1% (inactive),84.8%,102%
CCOC(=O)CCC(=O)O[C@H]1[C@H](O[C@@H]2[C@@H](C)[C@H](O[C@H]3C[C@@](C)(OC)[C@@H](O)[C@H](C)O3)[C@@H](C)C(=O)O[C@H](CC)[C@@](C)(O)[C@H](O)[C@@H](C)C(=O)[C@H](C)C[C@@]2(C)O)O[C@H](C)C[C@@H]1N(C)C,97%,98% (inactive),97% (inactive),79.6% (inactive),89.8% (inactive),-0.63% (inactive),90.4%,89.8%
CCCCOc1ccc(OCCCN2CCOCC2)cc1,96.5%,108% (inactive),96.5% (inactive),91.7% (inactive),103% (inactive),7.79% (inactive),95.2%,103%
CC(C)C[C@H](NC(=O)[C@@H]1O[C@H]1C(=O)O)C(=O)NCCCCN=C(N)N,100%,104% (inactive),100% (inactive),86% (inactive),100% (inactive),-2.29% (inactive),103%,100%
Cc1ccc(C)c(OCCCC(C)(C)C(=O)O)c1,130%,104% (inactive),130% (inactive),100% (inactive),109% (inactive),17.2% (inactive),91.5%,109%
Cc1cn([C@H]2C=C[C@@H](CO)O2)c(=O)[nH]c1=O,94%,94.5% (inactive),94% (inactive),104% (inactive),109% (inactive),22.8% (inactive),86.2%,109%
CCC(NC(C)C)C(O)c1ccc(O)c2[nH]c(=O)ccc12 (stereo not given),108%,94.5% (inactive),108% (inactive),107% (inactive),94.4% (inactive),11.7% (inactive),82.7%,94.4%
Cc1ncc([N+](=O)[O-])n1CC(O)CCl (stereo not given),99.5%,106% (inactive),99.5% (inactive),108% (inactive),104% (inactive),0.25% (inactive),104%,104%
CCCCC1C(=O)N(c2ccccc2)N(c2ccccc2)C1=O,99%,90.5% (inactive),99% (inactive),99.1% (inactive),98.5% (inactive),7.41% (inactive),91.1%,98.5%
COc1ccc2cc([C@H](C)C(=O)O)ccc2c1,93.5%,107% (inactive),93.5% (inactive),111% (inactive),94.8% (inactive),11.8% (inactive),83%,94.8%
NS(=O)(=O)c1cc2c(cc1C(F)(F)F)NC(Cc1ccccc1)NS2(=O)=O (stereo not given),106%,114% (inactive),106% (inactive),83.9% (inactive),88.9% (inactive),-5.48% (inactive),94.3%,88.9%
NS(=O)(=O)c1cc2c(cc1Cl)NC(C(Cl)Cl)NS2(=O)=O (stereo not given),102%,112% (inactive),102% (inactive),106% (inactive),93.9% (inactive),-9.8% (inactive),104%,93.9%
CCN(CC)CCNC(=O)c1ccc(N)cc1,97.5%,136% (inactive),97.5% (inactive),99.2% (inactive),88.1% (inactive),-10.7% (inactive),98.8%,88.1%
O=C(O)c1cccnc1Nc1cccc(C(F)(F)F)c1,100%,98.5% (inactive),100% (inactive),86.4% (inactive),108% (inactive),13.5% (inactive),94.5%,108%
CCCC(=O)O[C@]1(C(=O)CCl)[C@@H](C)C[C@H]2[C@@H]3CCC4=CC(=O)C=C[C@]4(C)[C@@]3(F)C(=O)C[C@@]21C,88.5%,122% (inactive),88.5% (inactive),81.2% (inactive),87.8% (inactive),6.43% (inactive),81.4%,87.8%
O=C(O)CCCCCCC1C(=O)NC(=O)N1CCC(O)C1CCCCC1 (stereo not given),108%,108% (inactive),108% (inactive),79.8% (inactive),99.3% (inactive),-4.75% (inactive),104%,99.3%
Cn1cc(NC(=O)c2cc(NC(=O)c3cc(NC=O)cn3C)cn2C)cc1C(=O)NCCC(=N)N,96%,87.5% (inactive),96% (inactive),90.6% (inactive),83.1% (inactive),-13.2% (inactive),96.3%,83.1%
